The entries come from a sample that favours hits as a whole.
UPR CHOP act = activators of apoptotic arm of unfolded protein response (CHOP). CHO-CHOP luciferase reporter, UPR activation, luminescence; percent of tunicamycin response over DMSO baseline. activation, % at 10 µM. 0.34% of 330,000 active. AID 449763;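 active = at 10 µM dose, activation of 40% or more, normalized to positive control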;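 note: 100% = tunicamycin at 10 µg/mL and 0% = DMSO alone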
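Material: CHO-CHOP cells, stable luciferase reporter of PERK-eIF2a-CHOP signalling; quantity: 500 reporter cells seeded per well; buffer or medium: F12 medium containing 10% fetal bovine serum; compound: one dose, 10 µM in 0.5% DMSO; incubation: 6 h compound treatment, 37 °C; measured by: Steady-Glo luciferase luminescence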
Dynein transport = dynein cargo transport inhibition. 0.47% of 220,000 active. AID 1381. z-score, hits read low. 3617.4 mouse cells, GR-EGFP nuclear translocation imaging; test concentration mostly 20 µM; stimulated with dexamethasone, 1 µM; stronger effect = lower value;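 active = plate z-score of nuclear minus cytoplasmic receptor signal below a set negative limit, without overly bright fluorescence or cell loss, cut at about -3.5 in these data, passing the limit was not always enough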;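 note: z-score of nuclear minus cytoplasmic ring GR-EGFP intensity difference per well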
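Buffer or medium: tet-free medium with charcoal-stripped serum / Also added: dexamethasone agonist, 1.0 µM final, for 30 min / Timing: induction 48 h, compound 1 h, agonist 30 min / Measured by: high-content fluorescence imaging after fixation / Read-out: nuclear-to-cytoplasmic GR-EGFP distribution per well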
XBP1 UPR activ = adaptive UPR (XBP1) activation; CHO-XBP1 luciferase reporter, IRE1-XBP1 UPR activation, luminescence; percent of tunicamycin response, DMSO as zero; activation, % at 20 µM; 0.33% of 330,000 active; AID 463104;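 active = versus positive control, 20 µM dose yields 30% or more activation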;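 note: 100% = tunicamycin at 10 µg/mL and 0% = DMSO only wells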
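Signal: luciferase luminescence; Assay system: CHO-XBP1 luciferase reporter cells; Amount: one thousand reporter cells per well; Dosing: 20 µM single concentration, DMSO 1%; Benchmarks: high control tunicamycin 10 µg/mL final, low control DMSO vehicle only; Schedule: 6 h compound exposure at 37 °C, 5% CO2; Evaluation: percent activation relative to tunicamycin reference.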
B2AR ag = activates human beta-2 adrenergic receptor causing internalization; response, % (test concentration not listed); P07550; 0.43% of 340,000 active; Am2.2-beta2AR cells, FAP receptor internalization, flow cytometry;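 active = response above a set limit, near 3 SD of response in nonfluorescent compounds, cut at about 42% in these data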
Target sequence (P07550 whole entry, looked up): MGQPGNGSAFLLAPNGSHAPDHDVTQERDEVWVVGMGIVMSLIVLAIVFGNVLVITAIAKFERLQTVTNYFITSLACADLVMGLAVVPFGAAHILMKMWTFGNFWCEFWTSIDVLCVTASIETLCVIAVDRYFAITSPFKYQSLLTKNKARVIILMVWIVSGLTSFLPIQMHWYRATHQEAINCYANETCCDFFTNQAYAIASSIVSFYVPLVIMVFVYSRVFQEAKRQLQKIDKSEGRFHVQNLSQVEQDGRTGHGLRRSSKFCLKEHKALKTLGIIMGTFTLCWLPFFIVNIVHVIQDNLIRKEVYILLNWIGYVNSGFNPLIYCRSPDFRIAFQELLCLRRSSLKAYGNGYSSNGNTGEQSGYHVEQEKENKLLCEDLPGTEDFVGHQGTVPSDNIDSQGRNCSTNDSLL
p-CIP stab down = lowers stability of the mouse p/CIP coactivator protein. AID 1984. 0.01% of 290,000 active. F442A p/CIP-EGFP cells, EGFP fluorescence, 16 h. decrease of EGFP signal, % at 10 µM. Q05BA5;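 active = EGFP signal decrease of at least 30% at 10 µM or well 3 SD below plate mean, unless failing retest; inactive = the rest, including hits failing retest or dose response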
CHOP inhibitor = blocks CHOP induction under ER stress; CHO-K1 CHOP-promoter luciferase, tunicamycin-induced, 15-18 h; 3.8% of 220,000 active; inhibition, % at 10 µM; AID 2732;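 active = compounds that reduced the stress-induced luciferase reporter signal by more than about 70% of percent inhibition, limit read from the data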;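 note: 0% = tunicamycin plus vehicle and 100% = wells without tunicamycin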
Dynein inh conf = dynein cargo transport inhibition, confirmation; shares compounds with Dynein transport; 3617.4 GR-EGFP nuclear translocation imaging, dexamethasone-induced; calls only at 20 µM; 69% of 1,000 active; AID 463116;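 active = inhibition of receptor movement into the nucleus at or above a set limit in both runs, with normal cell brightness and cell count; inconclusive = limit reached in only one run, brightness and count normal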;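 note: dexamethasone at 1 µM final in well for 30 min; nuclear minus cytoplasmic GR-EGFP mean intensity difference in channel 2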
CHOP confirm = confirmation of CHOP induction inhibitors; shares compounds with CHOP inhibitor; CHO-CHOP promoter luciferase reporter, tunicamycin-induced, luminescence; inhibition, % at 10 µM; 45% of 2,100 active;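 active = mean of three repeat readings of reporter signal inhibition above a set limit, cut at about 70% in these data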;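 note: 0% = tunicamycin plus vehicle and 100% = wells lacking tunicamycin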
CHOP UPR conf = confirmation of apoptotic unfolded protein response (CHOP) activators | shares compounds with UPR CHOP act | CHO-CHOP cells, CHOP-luciferase reporter luminescence; percent of tunicamycin response, DMSO as zero | activation, % at 10 µM | 64% of 1,000 active | AID 463112; in the data active = activation above about 33%;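 note: 0% = DMSO wells and 100% = tunicamycin 10 µg/mL wells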
XBP1 UPR conf = adaptive UPR (XBP1) activation, confirmed | shares compounds with XBP1 UPR activ | CHO-XBP1 IRE1-XBP1 luciferase reporter, luminescence | activation, % at 20 µM | 63% of 1,000 active | AID 485299;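 active = reporter signal at least 30% of the positive control's activation in two or more of four replicate wells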;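 note: plate controls were DMSO negative control for no effect and tunicamycin 10 µg/mL positive control for full effect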
B2AR ag CP1 = human beta-2 adrenergic receptor agonism, cherry pick; shares compounds with B2AR ag; Am2.2-beta2AR cells, FAP surface receptor, flow cytometry; stronger effect = lower value; percent response (surface receptor), % at 10 µM; 25% of 1,100 active;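 active = surface receptor percent response at or below 58%, roughly 3 SD from nonfluorescent compounds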
B2AR FAP counter = flagged in Am2.2 fluorescence counterscreen for beta-2AR agonists | AID 588765 | calls only at 10 µM | Am2.2 cells, FAP fluorogen flow cytometry; stronger effect = lower value | shares compounds with B2AR ag | 1,100 tested, under 10 active;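 active = percent response below a set limit in fluorescence channel 1 and below 50% in channel 8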
An asterisk follows results filed as active; i = inactive; ? = inconclusive; / = no result given; + = active, no number.

SMILES | UPR CHOP act | Dynein transport | XBP1 UPR activ | B2AR ag | p-CIP stab down | CHOP inhibitor | Dynein inh conf | CHOP UPR conf | others
COc1ccc(/C=C(/C(=O)c2cccs2)N2C=CC=CC2=C(C#N)C#N)cc1 | / | -3.6* | / | 77* | -14 | 105* | ? | / | CHOP confirm=109*
Cc1nc([N+](=O)[O-])c(Br)n1CC(=O)c1ccc(Cl)cc1 | 58* | -6.5* | -6 | 25 | 2 | -64 | + | 60*
O=S(=O)(Nc1cccc2ncccc12)c1cccs1 | 49* | -1.6 | -8 | 44* | -1 | / | / | -4 | B2AR ag CP1=89;B2AR FAP counter=i
C[C@H]1[C@H](C)CC[C@]2(C)CC[C@]3(C)C(=CC[C@@H]4[C@@]5(C)CC[C@@H](O)[C@](C)(C(=O)O)[C@@H]5CC[C@]43C)[C@H]12 | / | -1.3 | / | / | -3 | 1 | / | /
CCN(CC)c1ccc2cc(-c3nc4ccccc4[nH]3)c(=O)oc2c1 | 22 | -5.2* | 45* | -409 | -335 | 100* | + | / | CHOP confirm=41;XBP1 UPR conf=21
CCSc1nc2ccccc2n1CC(N)=O | 1 | -0.063 | -2 | 10 | -8 | 16 | / | /
C=CCSC(=C(C#N)C#N)c1cc2c([nH]1)CCCC2 | 43* | -4* | -5 | 37 | -10 | 63 | + | 55*
O=C(NCc1cccs1)c1ccc(N2CCCCC2)nc1 | 4 | 1.6 | 30 | -5 | -4 | 13 | / | / | XBP1 UPR conf=21
O=c1cc(C(Cl)(Cl)Cl)oc2c1ccc1ccccc12 | 47* | -4* | 163* | 14 | -20 | 100* | + | 33* | CHOP confirm=-10;XBP1 UPR conf=286*
CCOC(=O)c1nnc(-c2ccc(C)cc2)nc1N1CCSCC1 | 1 | 1.3 | 0 | -1 | -5 | 41 | / | /
N#C/C(C(=O)c1ccccc1)=C1/SC=C(N)N1c1ccccc1 | / | -4.4 | / | / | -45 | -8 | i | /
c1cc2c(cc1C1CCCCC1)c1c3n2CCCNC3CCC1 (stereo unspecified) | 32 | -5.8 | 8 | 44* | 1 | / | / | / | CHOP confirm=-44;B2AR ag CP1=101;B2AR FAP counter=i
COc1cc(CN(C)C(=O)C(=O)c2c[nH]c3ccccc23)ccc1O | / | / | / | 7 | / | / | / | /
COC(=O)c1ccccc1NC(=O)CNC(=O)c1ccco1 | -1 | 0.98 | 1 | -6 | 0 | 9 | / | /
CC(=O)c1ccc(N=c2scc(C)n2C(C)C)cc1 | 1 | -0.71 | 0 | 1 | 6 | -12 | / | /
Cn1c(Cl)cnc1C1CC(=O)c2cc(Cl)ccc2O1 (stereo unspecified) | 23 | -5.9* | 77* | -6 | -13 | -37 | ? | / | XBP1 UPR conf=130*
O=C(/C(=C/c1ccc(Cl)cc1)c1nc2ccccc2[nH]1)c1ccccc1 | 211* | -4.7* | 0 | 40 | -12 | -48 | + | 158*
COc1ccc(OC)c(C(=O)NC(CC(N)=O)c2ccc(N3CCN(c4ccccn4)CC3)c([N+](=O)[O-])c2)c1 (stereo unspecified) | 0 | / | 0 | 16 | 12 | / | / | / | B2AR ag CP1=141;B2AR FAP counter=i
CCOc1cc(/C=N/NC(=O)c2ccncc2)ccc1OC(=O)c1ccccc1 | 0 | / | 1 | 6 | -57 | / | / | /
CN(C)c1nc(=NCc2ccco2)ss1 | / | -3.2 | / | 12 | -9 | -77 | / | / | B2AR ag CP1=111;B2AR FAP counter=i
Cc1ccnc(N/C=C(\C#N)c2nc(-c3cccc(Br)c3)cs2)c1 | 3 | -12 | 91* | -650 | -55 | 44 | + | / | XBP1 UPR conf=94*
O=C(Oc1c(CN2CCOCC2)cc(Cl)c2cccnc12)c1ccccc1Cl | 40 | 0.15 | 19 | 4 | 14 | -5 | / | / | B2AR ag CP1=113;B2AR FAP counter=i
Cc1cccc(OCc2n(CC(=O)OC3CC(C)CCC3C(C)C)c3ccccc3[n+]2C)c1 (stereo unspecified) | 12 | -4.3 | 32* | 10 | -39 | 109* | / | / | CHOP confirm=78*;XBP1 UPR conf=29;B2AR ag CP1=96;B2AR FAP counter=i
CC(C)c1cccc(OCC(=O)Nc2ccc(S(=O)(=O)Nc3ccccn3)cc2)c1 | 0 | / | -4 | 1 | -17 | / | / | /
COc1ccc(C2C(C#N)=C(N)Oc3c2sc2nc(C)cc(C)c32)cc1 (stereo unspecified) | 0 | -3.9* | -2 | 80* | 2 | -45 | i | / | B2AR ag CP1=43*;B2AR FAP counter=i
SMILES | UPR CHOP act | Dynein transport | XBP1 UPR activ | B2AR ag | p-CIP stab down | CHOP inhibitor | Dynein inh conf | CHOP UPR conf | others
CC(C)N1C(=O)/C(=C/c2nc3ccccc3c(=O)n2-c2ccccc2)c2ccccc21 | 5 | -4.1* | 11 | 47* | 3 | 16 | + | / | B2AR ag CP1=82;B2AR FAP counter=i
Cc1ccc(C(=O)c2ccccc2C(=O)OCC(=O)N2CCCC2)cc1 | 4 | / | 4 | 1 | / | / | / | / | B2AR ag CP1=107;B2AR FAP counter=i
COc1ccc(-n2c(C)cc(C(=O)CCl)c2C)cc1 | 564* | -3.8* | 42* | 31 | -13 | -121 | + | 417* | XBP1 UPR conf=31*
CCn1nc(C)cc1C(=O)Sc1cccc(Cl)c1 | 5 | -3.5* | 49* | 1 | 6 | -34 | + | / | XBP1 UPR conf=5
COc1cccc(N(C(=O)CS(=O)CC(=O)Nc2ccc(F)cc2)C(C(=O)NC2CCCCC2)c2cccs2)c1 (stereo unspecified) | 1 | 0.15 | -6 | 2 | -28 | 100* | / | / | CHOP confirm=51
COC(=O)c1cc([N+](=O)[O-])c(-n2ccnc2)c([N+](=O)[O-])c1 | 7 | -3.5* | 91* | 7 | -2 | 90* | + | / | XBP1 UPR conf=187*
CCCCc1nc(SCC(=O)N2CCOCC2)c2c(=O)n(C)c(=O)n(C)c2n1 | 2 | / | -3 | 6 | -13 | / | / | /
Cc1cccc(C)c1OCc1nnc(SCC(=O)Nc2nccs2)n1-c1ccccc1 | 3 | 0.64 | 12 | 10 | -1 | 61 | / | /
COc1cc2c(C(=O)N3CCN(c4ccccc4F)CC3)cn(C)c(=O)c2cc1OC | 0 | -0.65 | 0 | -5 | 6 | 36 | / | /
CCn1nnc(NC(=S)NC(=O)c2ccc(-c3cccc(Cl)c3)o2)n1 | 1 | 0.2 | 7 | -4 | -7 | -11 | / | / | B2AR ag CP1=148;B2AR FAP counter=i
